In ChEMBL document CHEMBL3286128 (J Med Chem, 2014):
Activity calls are given as the source filed them. The calls are words filed in the database; no cut-off is given here.

Experiments:
[1] = target: T1, Human immunodeficiency virus type 1 integrase (Human immunodeficiency virus 1, UniProt Q7ZJM1)
[2] = target: T1, Human immunodeficiency virus type 1 integrase; assay: Inhibition of strand transfer activity of HIV-1 integrase using [gamma-32P]-labeled DNA as substrate
How it was run: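 Gel-based assay with radiolabelled oligonucleotide substrate and Mg2+ cofactor, measuring strand transfer by recombinant HIV-1 integrase. IC50 determined.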

[3] = test system: Human immunodeficiency virus 1; assay: Antiviral activity against HIV-1 harboring wild type integrase infected in human HOS cells pretreated with compound for 3 hrs by single-round HIV-1 infectivity assay; format: functional, organism-based; conditions: Human immunodeficiency virus 1, HOS
[4] = test system: Human immunodeficiency virus 1; assay: Antiviral activity against raltegravir-resistant HIV-1 harboring integrase Y143R mutant infected in human HOS cells pretreated with compound for 3 hrs by single-round HIV-1 infectivity assay; format: functional, organism-based; conditions: Human immunodeficiency virus 1, HOS
[5] = test system: Human immunodeficiency virus 1; assay: Antiviral activity against raltegravir-resistant HIV-1 harboring integrase N155H mutant infected in human HOS cells pretreated with compound for 3 hrs by single-round HIV-1 infectivity assay; format: functional, organism-based; conditions: Human immunodeficiency virus 1, HOS
[6] = test system: Human immunodeficiency virus 1; assay: Antiviral activity against raltegravir-resistant HIV-1 harboring integrase G140S/Q148H double mutant infected in human HOS cells pretreated with compound for 3 hrs by single-round HIV-1 infectivity assay; format: functional, organism-based; conditions: Human immunodeficiency virus 1, HOS
[7] = test system: Human immunodeficiency virus 1; assay: Ratio of EC50 for raltegravir-resistant HIV-1 harboring integrase Y143R mutant infected in human HOS cells to EC50 for HIV-1 harboring integrase wild type integrase infected in human HOS cells; format: functional
[8] = test system: Human immunodeficiency virus 1; assay: Ratio of EC50 for raltegravir-resistant HIV-1 harboring integrase N155H mutant infected in human HOS cells to EC50 for HIV-1 harboring integrase wild type integrase infected in human HOS cells; format: functional
[9] = test system: Human immunodeficiency virus 1; assay: Ratio of EC50 for raltegravir-resistant HIV-1 harboring integrase G140S/Q148H double mutant infected in human HOS cells to EC50 for HIV-1 harboring integrase wild type integrase infected in human HOS cells; format: functional
[10] = test system: Human immunodeficiency virus 1; assay: Antiviral activity against INSTI-resistant HIV-1 harboring integrase R263K mutant infected in human HOS cells pretreated with compound for 3 hrs by single-round HIV-1 infectivity assay; format: functional, organism-based; conditions: Human immunodeficiency virus 1, HOS
How it was run: (§1)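 VSV-g-pseudotyped single-round HIV-1 luciferase vector (WT or mutant IN) made in 293T cells by calcium phosphate transfection, supernatant harvested at 48 h. HOS cells were seeded the day before, then pretreated with compound, 11 serial dilutions from 10 μM to 0.0005 μM, at 37 °C for 3 h. Virus was added and cells kept 48 h at 37 °C. Luciferase was read and normalised to infectivity without compound.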

[11] = test system: Human immunodeficiency virus 1; assay: Antiviral activity against INSTI-resistant HIV-1 harboring integrase G118R mutant infected in human HOS cells pretreated with compound for 3 hrs by single-round HIV-1 infectivity assay; format: functional, organism-based; conditions: Human immunodeficiency virus 1, HOS
How it was run: as §1

[12] = test system: Human immunodeficiency virus 1; assay: Ratio of EC50 for INSTI-resistant HIV-1 harboring integrase R263K mutant infected in human HOS cells to EC50 for HIV-1 harboring integrase wild type integrase infected in human HOS cells; format: functional
[13] = test system: Human immunodeficiency virus 1; assay: Ratio of EC50 for INSTI-resistant HIV-1 harboring integrase G118R mutant infected in human HOS cells to EC50 for HIV-1 harboring integrase wild type integrase infected in human HOS cells; format: functional
HOS = assay: Cytotoxicity against human HOS cells assessed as ATP level by luciferase reporter assay; format: cell-based
How it was run: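 HOS cells were exposed to compound and viability was read as ATP level by luciferase reporter. […] SI is CC50 divided by WT-vector EC50.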

[14] = Selectivity index, ratio of CC50 for human HOS cells to EC50 for HIV-1 harboring wild type integrase infected in human HOS cells; format: toxicity, cell-based; conditions: read-out: Ratio CC50/EC50
How it was run: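 HOS cells were exposed to compound and viability was read as ATP level by luciferase reporter. SI is CC50 divided by WT-vector EC50.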

[15] = test system: Human immunodeficiency virus 1; assay: Antiviral activity against HIV-1 harboring wild type integrase infected in human HOS cells pretreated with compound for 3 hrs by single-round HIV-1 infectivity assay in presence of 5% fetal bovine serum; format: functional, organism-based; conditions: Human immunodeficiency virus 1, HOS
How it was run: as §1

[16] = test system: Human immunodeficiency virus 1; assay: Antiviral activity against HIV-1 harboring wild type integrase infected in human HOS cells pretreated with compound for 3 hrs by single-round HIV-1 infectivity assay in presence of 10% fetal bovine serum; format: functional, organism-based; conditions: Human immunodeficiency virus 1, HOS
How it was run: as §1

[17] = test system: Human immunodeficiency virus 1; assay: Antiviral activity against HIV-1 harboring wild type integrase infected in human HOS cells pretreated with compound for 3 hrs by single-round HIV-1 infectivity assay in presence of 15% fetal bovine serum; format: functional, organism-based; conditions: Human immunodeficiency virus 1, HOS
How it was run: as §1

[18] = target: Human immunodeficiency virus type 1 reverse transcriptase (Human immunodeficiency virus 1) (UniProt Q72547); assay: Inhibition of HIV-1 DNA-dependent DNA polymerase activity of reverse transcriptase after 60 mins by agarose gel electrophoresis
[19] = target: Human immunodeficiency virus type 1 reverse transcriptase (Human immunodeficiency virus 1) (UniProt Q72547); assay: Inhibition of HIV-1 RNase H activity of reverse transcriptase assessed as full length RNA level at 10 uM by agarose gel electrophoresis
[20] = target: Human immunodeficiency virus type 1 reverse transcriptase (Human immunodeficiency virus 1) (UniProt Q72547); assay: Inhibition of HIV-1 reverse transcriptase RNase H activity-mediated -8 cleavage assessed as retention of -17 cleavage after 10 to 15 mins by agarose gel electrophoresis
[21] = Retention time of the compound by HPLC analysis; format: physicochemical
How it was run: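 Preparative HPLC run as a linear gradient of solvent B over 30 min, starting at 30% B and ending at 70% or 80% B depending on the compound. Retention time was taken at elution.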

T1 sequence (Q7ZJM1 whole entry): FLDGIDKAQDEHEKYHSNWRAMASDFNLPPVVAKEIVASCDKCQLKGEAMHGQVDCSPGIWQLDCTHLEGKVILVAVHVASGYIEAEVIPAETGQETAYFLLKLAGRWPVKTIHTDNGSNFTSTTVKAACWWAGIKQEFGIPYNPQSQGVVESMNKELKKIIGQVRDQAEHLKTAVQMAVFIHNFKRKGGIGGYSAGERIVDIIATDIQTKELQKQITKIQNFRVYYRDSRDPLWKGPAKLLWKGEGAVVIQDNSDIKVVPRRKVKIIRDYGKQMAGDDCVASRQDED

For COC(=O)CNc1c(C(=O)NCc2ccc(F)cc2F)c(=O)n(O)c2ncccc12, the IC50 [1] was 710 nM, the IC50 [2] was 21 nM and the EC50 [3] was 3.8 nM. For the same molecule, the EC50 [4] was 4.6 nM, the EC50 [5] was 19 nM and the EC50 [6] was 36 nM. For the same molecule, the “Ratio EC50” value [7] was 1, the “Ratio EC50” value [8] was 5 and the “Ratio EC50” value [9] was 9. For the same molecule, the EC50 [10] was 26 nM, the EC50 [11] was 41 nM and the “Ratio EC50” value [12] was 7. For the same molecule, the “Ratio EC50” value [13] was 11, the CC50 (HOS) was greater than 250000 nM and the selectivity ratio [14] was greater than 65800. The EC50 [15] was 3.8 nM, the EC50 [16] was 3 nM and the EC50 [17] was 3 nM. For the same molecule, the inhibition [18] was “Active”, the inhibition [19] was “inactive” and the inhibition [20] was “Active”. For the same molecule, the Retention_time [21] was 28.4 min.
